Marks after values point to notes of the source that are not given here.
How the values were obtained:
[1] = Metabolism of isoflavones by homogenate of germfree mouse small intestine; format: in vitro ADME; settings: for Metabolized by incubation with germfree mouse small intestine (in words): 3 days anaerobically, both pH 5.0 and 7.4; for Aglycone detected after incubation against compound added / Glycoside detected after incubation against compound added: 3 days; for Hydrolysis by homogenate of germfree mouse small intestine (in words): without bacterial activity
Summary of the method: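 Upper small intestine from 14-week-old male germfree BALB/cA mice, homogenised anaerobically in 9 volumes BHI broth at pH 7.4 or 5.0. Test compound added from 5 mmol/l DMSO stock. Flavone internal standard added, then 5 extractions with equal-volume butanol, redissolved in 50% ethanol. Reversed-phase ODS HPLC (30 °C, acetonitrile/water/acetic acid gradient) with 260 nm diode-array detection. Values are % detected versus added.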

human fecal suspension = assay: Metabolism of isoflavones by human fecal suspensions; format: in vitro ADME; settings: for Tectorigenin detected after incubation: substrate Tectorigenin; for Daidzein detected after incubation: substrate Daidzein; for 6HG detected after incubation / 6HGDG detected after incubation: substrate 6HGDG; for Glycitein detected after incubation: substrate Glycitein; for Genistein detected after incubation: substrate Genistein

## COc1cc2c(=O)c(-c3ccc(O)cc3)coc2cc1O[C@@H]1O[C@H](CO)[C@@H](O)[C@H](O)[C@H]1O [Glycitin, glycitin]
[1]
  Glycitin metabolized detected as glycitein: about 65%
  Metabolized by incubation with germfree mouse small intestine (in words): completely metabolized
  Hydrolysis by homogenate of germfree mouse small intestine (in words): highly hydrolyzed
[1]; pH 5.0
  Aglycone detected after incubation against compound added: 65.5%
  Glycoside detected after incubation against compound added: 0.0%
[1]; pH 7.4
  Aglycone detected after incubation against compound added: 62.1%
  Glycoside detected after incubation against compound added: 0.0%

## COc1c(O)cc2occ(-c3ccc(O)cc3)c(=O)c2c1O [Tectorigenin, tectorigenin]
[1]; aglycone-form substrate
  Detected intact after incubation: More than 95%
Human fecal suspension; 1 fecal sample
  Substrate metabolized (in words): about half
Human fecal suspension; 8 of 10 fecal samples
  Substrate metabolized (in words): metabolized completely
Human fecal suspension; mixed human feces
  Metabolite detected (in words): no metabolite was detected
  Substrate metabolized (in words): completely
Human fecal suspension; Mix, mixture of 10 samples
  Tectorigenin detected after incubation: 0.0%
Human fecal suspension; fecal sample no. 1
  Tectorigenin detected after incubation: 53.5%
Human fecal suspension; fecal sample no. 2
  Tectorigenin detected after incubation: 2.6%
Human fecal suspension; fecal sample no. 3
  Tectorigenin detected after incubation: 0.0%
Human fecal suspension; fecal sample no. 4
  Tectorigenin detected after incubation: 0.0%
Human fecal suspension; fecal sample no. 5
  Tectorigenin detected after incubation: 0.0%
Human fecal suspension; fecal sample no. 6
  Tectorigenin detected after incubation: 0.0%
Human fecal suspension; fecal sample no. 7
  Tectorigenin detected after incubation: 0.0%
Human fecal suspension; fecal sample no. 8
  Tectorigenin detected after incubation: 0.0%
Human fecal suspension; fecal sample no. 9
  Tectorigenin detected after incubation: 0.0%
Human fecal suspension; fecal sample no. 10
  Tectorigenin detected after incubation: 0.0%

## COc1c(O[C@@H]2O[C@H](CO)[C@@H](O)[C@H](O)[C@H]2O)cc2occ(-c3ccc(O)cc3)c(=O)c2c1O [Tectoridin, tectoridin]
[1]
  Metabolized by incubation with germfree mouse small intestine (in words): completely metabolized
  Hydrolysis by homogenate of germfree mouse small intestine (in words): highly hydrolyzed
[1]; pH 5.0
  Glycoside detected after incubation against compound added: 0.0%
[1]; pH 7.4
  Glycoside detected after incubation against compound added: 0.0%

## O=c1c(-c2ccc(O)cc2)coc2cc(O)ccc12 [Daidzein, daidzein]
[1]; aglycone-form substrate
  Detected intact after incubation: More than 95%
Human fecal suspension; Mix, mixture of 10 samples
  Daidzein detected after incubation: 30.1%
Human fecal suspension; fecal sample no. 1
  Daidzein detected after incubation: 84.5%
Human fecal suspension; fecal sample no. 2
  Daidzein detected after incubation: 90.8%
Human fecal suspension; fecal sample no. 3
  Daidzein detected after incubation: 60.3%
Human fecal suspension; fecal sample no. 4
  Daidzein detected after incubation: 96.4%
Human fecal suspension; fecal sample no. 5
  Daidzein detected after incubation: 8.0%
Human fecal suspension; fecal sample no. 6
  Daidzein detected after incubation: 0.0%
Human fecal suspension; fecal sample no. 7
  Daidzein detected after incubation: 62.6%
Human fecal suspension; fecal sample no. 8
  Daidzein detected after incubation: 13.9%
Human fecal suspension; fecal sample no. 9
  Daidzein detected after incubation: 81.4%
Human fecal suspension; fecal sample no. 10
  Daidzein detected after incubation: 8.4%

## COc1c(O[C@@H]2O[C@H](CO[C@@H]3OC[C@@H](O)[C@H](O)[C@H]3O)[C@@H](O)[C@H](O)[C@H]2O)cc2occ(-c3ccc(O)cc3)c(=O)c2c1O [TGXG, Tectorigenin 7-O-xylosylglucoside]
[1]; pH 5.0
  Substrate metabolized: More than 95%
  Aglycone detected after incubation against compound added: 97.1%
  Glycoside detected after incubation against compound added: 4.9%
[1]; pH 7.4
  Substrate metabolized: 40%
  Aglycone detected after incubation against compound added: 43.7%
  Glycoside detected after incubation against compound added: 60.7%
[1]
  Hydrolysis by homogenate of germfree mouse small intestine (in words): highly hydrolyzed

## O=c1c(-c2ccc(O)cc2)coc2cc(O[C@@H]3O[C@H](CO)[C@@H](O)[C@H](O)[C@H]3O)c(O[C@@H]3O[C@H](CO)[C@@H](O)[C@H](O)[C@H]3O)c(O)c12 [6HGDG, 6-hydroxygenistein 6,7-di-O-glucoside]
[1]; pH 5.0
  Aglycone detected after incubation against compound added: 0.0%
  Glycoside detected after incubation against compound added: 99.4%
[1]; pH 7.4
  Aglycone detected after incubation against compound added: 0.0%
  Glycoside detected after incubation against compound added: 106.2^a %
[1]
  Hydrolysis by homogenate of germfree mouse small intestine (in words): not hydrolyzed
Human fecal suspension; incubation for 3 days
  Metabolism by human fecal bacteria (in words): completely metabolized
Human fecal suspension; incubation for 3 days, listed as 6-hydroxygenistein 6,7-di-O-glucoside
  Metabolism by human fecal bacteria (in words): highly metabolized
Human fecal suspension; six out of 10 samples
  6HGDG metabolized to its aglycone, 6HG: 9 to 56%
Human fecal suspension; Mix, mixture of 10 samples
  6HG detected after incubation: 0.0%
  6HGDG detected after incubation: 0.0%
Human fecal suspension; fecal sample no. 1
  6HG detected after incubation: 55.8%
  6HGDG detected after incubation: 0.0^a %
Human fecal suspension; fecal sample no. 2
  6HG detected after incubation: 40.8%
  6HGDG detected after incubation: 0.0%
Human fecal suspension; fecal sample no. 3
  6HG detected after incubation: 26.6%
  6HGDG detected after incubation: 0.0%
Human fecal suspension; fecal sample no. 4
  6HG detected after incubation: 28.4%
  6HGDG detected after incubation: 0.0%
Human fecal suspension; fecal sample no. 5
  6HG detected after incubation: 18.4%
  6HGDG detected after incubation: 0.0%
Human fecal suspension; fecal sample no. 6
  6HG detected after incubation: 8.7%
  6HGDG detected after incubation: 0.0%
Human fecal suspension; fecal sample no. 7
  6HG detected after incubation: 0.0%
  6HGDG detected after incubation: 0.0%
Human fecal suspension; fecal sample no. 8
  6HG detected after incubation: 0.0%
  6HGDG detected after incubation: 0.0%
Human fecal suspension; fecal sample no. 9
  6HG detected after incubation: 0.0%
  6HGDG detected after incubation: 0.0%
Human fecal suspension; fecal sample no. 10
  6HG detected after incubation: 0.0%
  6HGDG detected after incubation: 0.0%

## COc1cc2c(=O)c(-c3ccc(O)cc3)coc2cc1O [Glycitein, glycitein]
[1]; aglycone-form substrate
  Substrate added that was resolved (in words): about a half
Human fecal suspension; all fecal samples including the mixed sample
  Substrate metabolized: At least 75%
Human fecal suspension; Mix, mixture of 10 samples
  Glycitein detected after incubation: 8.0%
Human fecal suspension; fecal sample no. 1
  Glycitein detected after incubation: 24.6^a %
Human fecal suspension; fecal sample no. 2
  Glycitein detected after incubation: 17.5%
Human fecal suspension; fecal sample no. 3
  Glycitein detected after incubation: 2.7%
Human fecal suspension; fecal sample no. 4
  Glycitein detected after incubation: 10.7%
Human fecal suspension; fecal sample no. 5
  Glycitein detected after incubation: 7.1%
Human fecal suspension; fecal sample no. 6
  Glycitein detected after incubation: 0.0%
Human fecal suspension; fecal sample no. 7
  Glycitein detected after incubation: 12.2%
Human fecal suspension; fecal sample no. 8
  Glycitein detected after incubation: 3.2%
Human fecal suspension; fecal sample no. 9
  Glycitein detected after incubation: 0.0%
Human fecal suspension; fecal sample no. 10
  Glycitein detected after incubation: 5.6%

## O=c1c(-c2ccc(O)cc2)coc2cc(O[C@@H]3O[C@H](CO)[C@@H](O)[C@H](O)[C@H]3O)cc(O)c12 [Genistin]
[1]
  Metabolized by incubation with germfree mouse small intestine (in words): completely metabolized
  Hydrolysis by homogenate of germfree mouse small intestine (in words): highly hydrolyzed
[1]; pH 5.0
  Glycoside detected after incubation against compound added: 0.0%
[1]; pH 7.4
  Glycoside detected after incubation against compound added: 0.0%

## O=c1c(-c2ccc(O)cc2)coc2cc(O)cc(O)c12 [Genistein]
[1]; aglycone-form substrate
  Detected intact after incubation: More than 95%
Human fecal suspension; 1 sample
  Detected as intact substrate: 70%
Human fecal suspension; 1 sample, incubation for 3 days
  Substrate metabolized: 94%
Human fecal suspension; 2 samples
  Found intact: more than 90%
Human fecal suspension; any incubates
  Metabolites detected, including 6HG and equol (in words): No metabolites
Human fecal suspension; mixed human feces
  Substrate metabolized (in words): completely
Human fecal suspension; Mix, mixture of 10 samples
  Genistein detected after incubation: 0.0%
Human fecal suspension; fecal sample no. 1
  Genistein detected after incubation: 70.9%
Human fecal suspension; fecal sample no. 2
  Genistein detected after incubation: 91.2%
Human fecal suspension; fecal sample no. 3
  Genistein detected after incubation: 99.0%
Human fecal suspension; fecal sample no. 4
  Genistein detected after incubation: 5.9%
Human fecal suspension; fecal sample no. 5
  Genistein detected after incubation: 0.0%
Human fecal suspension; fecal sample no. 6
  Genistein detected after incubation: 0.0%
Human fecal suspension; fecal sample no. 7
  Genistein detected after incubation: 0.0%
Human fecal suspension; fecal sample no. 8
  Genistein detected after incubation: 0.0%
Human fecal suspension; fecal sample no. 9
  Genistein detected after incubation: 0.0%
Human fecal suspension; fecal sample no. 10
  Genistein detected after incubation: 0.0%
